dFosB act: activators of delta FosB homodimer, primary screen, biochemical, fluorescence polarization, TAMRA-CDK5 oligo, single point; Protein FosB (Mus musculus), P13346; AID 493131, 2011; activation, % at 25 µM; purified delta FosB; percent of positive-control signal above neutral wells; 340,000 compounds, 0.99% hits;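 active = mean activation above about 17%, with every replicate also reaching it, limit read from the data, passing the limit was not always enough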
CAL PDZ FP-1: CAL PDZ peptide-binding inhibitors, primary screen, biochemical, fluorescence polarization, Cer-tagged CAL PDZ, HTS; Golgi-associated PDZ and coiled-coil motif-containing protein (Homo sapiens), Q9HD26; purified CAL PDZ, TMR-peptide fluorescence polarization, 1 h; inhibition, % at 20 µM; 330,000 compounds, 0.02% hits;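 active = highest replicate inhibition of at least 40%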;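 also: plate controls were DMSO neutral control wells for no effect and unlabeled competitor peptide control wells for full effect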
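System: purified tagged CAL PDZ domain construct (CerCALP). Schedule: 1 h incubation at room temperature before polarization reading. Medium: 25 mM sodium phosphate pH 7.4, 150 mM NaCl, TCEP, IgG, Thesit. Read-out: percent inhibition from loss of millipolarization. Measured by: FP readout, S and P plane fluorescence. Probe or stimulus: fluorescent TMR peptide probe.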
C2C12 statin: suppressors of statin myotoxicity in C2C12 myotubes, primary screen, cell-based, single point, plate reader. C2C12 myotubes + simvastatin, ATP luminescence, 48 h; scaled: DMSO 0, geranylgeraniol control 100. rescue of ATP level, % at 7.49 µM. 330,000 compounds, 0.78% hits. AID 602340, 2012;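 active = mean ATP rescue above about 67%, or every replicate alone reaching that limit, limit read from the data, passing the limit was not always enough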;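 also: myotubes were challenged with 10 µM simvastatin during compound exposure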
CAL PDZ FP-2: untagged CAL PDZ binding inhibitors, primary screen, biochemical, fluorescence polarization, HTS; Golgi-associated PDZ and coiled-coil motif-containing protein (Homo sapiens), Q9HD26; 300,000 compounds, 0.92% hits; inhibition, % at 24.9 µM; AID 602252, 2012; purified CAL PDZ, TMR-peptide fluorescence polarization, 1 h;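 active = mean inhibition of at least 30% with at least half of replicates also reaching 30%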;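 also: 0% = DMSO neutral control and 100% = excess unlabeled competitor peptide PRC23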
S100A4 inh HTS: inhibitors of S100A4-myosin IIA peptide binding, primary screen, biochemical, fluorescence polarization, TAMRA-MyoIIA peptide; Protein S100-A4 (Homo sapiens), P26447; 360,000 compounds, 0.14% hits; AID 652163, 2013; inhibition, % at 10.7 µM;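 active = mean inhibition of at least 70% across replicates, with every replicate also reaching that level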
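Material: S100A4 monomer (human). Medium: Calcium-containing HEPES buffer, pH 7.2. Probe or stimulus: labelled myosin peptide probe, 5 nM. Compound dosing: one concentration per compound. Timing: polarization read 5 min after assay mix addition, stable 5–60 min. Benchmarks: DMSO as neutral control, TFP as positive control.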
CDK5 p35 inh: inhibitors of human CDK5/p35 kinase, primary screen, biochemical, single concentration | Cyclin-dependent kinase 5 (Homo sapiens) + Cyclin-dependent kinase 5 activator 1 (Homo … | Recombinant CDK5/p35, ADP-Glo luminescence, 60 min | inhibition, % at 10 µM | 330,000 compounds, 0.01% hits;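 active = highest replicate inhibition of at least 50% and at least 75% of replicates reaching 50%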;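 also: plate controls were DMSO neutral control for no effect and GW8510 at 10 µM for full effect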
Target sequence (Q00535 whole entry, looked up): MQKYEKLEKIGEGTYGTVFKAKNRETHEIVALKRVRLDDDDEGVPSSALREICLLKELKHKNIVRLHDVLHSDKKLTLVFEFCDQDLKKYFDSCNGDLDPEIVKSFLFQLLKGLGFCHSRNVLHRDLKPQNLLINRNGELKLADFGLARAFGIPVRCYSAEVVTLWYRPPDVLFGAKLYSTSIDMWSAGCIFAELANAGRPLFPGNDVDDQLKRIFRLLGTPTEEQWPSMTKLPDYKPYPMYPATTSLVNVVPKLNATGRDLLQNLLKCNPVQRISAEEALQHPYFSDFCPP
Target sequence (Q15078 whole entry, looked up): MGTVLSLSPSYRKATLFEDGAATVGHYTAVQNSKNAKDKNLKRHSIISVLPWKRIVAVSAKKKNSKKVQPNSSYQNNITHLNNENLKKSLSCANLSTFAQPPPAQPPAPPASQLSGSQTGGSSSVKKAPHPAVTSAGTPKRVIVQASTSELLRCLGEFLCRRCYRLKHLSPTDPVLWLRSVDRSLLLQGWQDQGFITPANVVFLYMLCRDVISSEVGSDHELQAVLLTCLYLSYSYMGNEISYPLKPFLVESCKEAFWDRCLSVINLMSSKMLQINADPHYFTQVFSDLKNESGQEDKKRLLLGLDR
The depositor's hits bear a star; ? = inconclusive; . = not tested or not shown; + = active, no number. Compounds with a hit are over-represented: about 2% of the library has one in this group of screens.

SMILES | dFosB act | CAL PDZ FP-1 | C2C12 statin | CAL PDZ FP-2 | S100A4 inh HTS | CDK5 p35 inh
C[C@@H]1CN([C@H](C)CO)C(=O)c2cc(NC(=O)Cc3cn(C)c4ccccc34)ccc2O[C@H]1CN(C)Cc1ccc(-c2ccccc2)cc1 | . | . | 68* | . | -9 | .
O=C(Cn1c(=O)oc2cc(S(=O)(=O)N3CCCCCC3)ccc21)NC1CCCCCCC1 | -10 | 0 | 2 | -1 | -5 | 0
COc1cccc(NC(=O)Nc2nnc(CC(=O)Nc3ccccc3)s2)c1 | ? | -2 | -9 | -5 | 4 | -2
CCc1c(C)nc2cc(-c3ccccc3)[nH]n2c1=O | -3 | . | -15 | -3 | 3 | 1
COCC(=O)N1C[C@@H]2[C@H](c3ccccc31)[C@H](CO)N2Cc1cc(F)ccc1F | . | . | 24 | . | -12 | .
Cc1cc(C)c(C#N)c(OCc2ccc(Cl)nc2)n1 | -7 | -2 | 4 | 0 | 8 | -1
O=C1[C@@H]2Cc3c([nH]c4ccccc34)C(c3cccc(Br)c3)N2C(=O)CN1C1CCN(Cc2ccccc2)CC1 (stereo not given in full) | 66* | . | 36 | -9 | 6 | -2
Cc1ccc(S(=O)(=O)N(C)c2ccc(C(=O)O)cc2)cc1 | -7 | -3 | 125* | 2 | . | 2
O=C(Nc1cc(Cl)ccn1)C1CCN(S(=O)(=O)c2cccs2)CC1 | 1 | 0 | -18 | 33* | . | 0
C[C@H](CO)N1C[C@H](C)[C@@H](CN(C)C(=O)Nc2ccc(C(F)(F)F)cc2)Oc2ccc(NC(=O)Nc3cccc4ccccc34)cc2C1=O | . | . | 27 | . | 1 | .
COc1ccc(CN2C(=O)c3cccnc3C2=O)cc1S(=O)(=O)N(C)c1cccc(C)c1 | 2 | 0 | 4 | 47* | -3 | 0
Cc1ccnc(N2C(=O)C3C4CC(C(Br)C4Br)C3C2=O)c1 (stereo not given) | 2 | -2 | -12 | -2 | . | -1
Cc1cc(C)n(C(=O)c2cccc(S(=O)(=O)N3CCOCC3)c2)n1 | -1 | 0 | 12 | 64* | . | 0
O=C(CCSCCC(=O)NN=Cc1ccccc1O)NN=Cc1ccccc1O | 36* | -2 | 0 | . | 1 | -3
O=C(NCCNC(=O)c1ccccn1)c1cccc(F)c1 | 2 | 0 | 3 | . | -2 | 3
Cc1ccc(NC(=O)c2ccccc2N(C)S(C)(=O)=O)cc1C | 3 | 1 | 106* | -3 | . | -1
O=C(NCC(=O)N(c1ccc(Cl)cc1)C(C(=O)NC1CCCC1)c1ccncc1)c1ccco1 (stereo not given) | -13 | -2 | -6 | 0 | -1 | -6
CCN(CC)CCNS(=O)(=O)c1ccc(Cl)cc1 | 1 | -2 | 4 | 0 | . | 2
Cc1ccc(CC(=O)O/N=C(\N)Cc2ccc([N+](=O)[O-])cc2)cc1 | -4 | -1 | . | 3 | -4 | 0
CC1CC(C)CN(C(=O)Cn2c(=O)n(CCCCC(=O)NC3CCCC3)c(=O)c3ccccc32)C1 (stereo not given) | -6 | -1 | . | 2 | . | 0
O=C(NNS(=O)(=O)c1ccc([N+](=O)[O-])cc1)c1ccc2ccccc2c1O | 0 | -3 | 9 | -4 | 0 | -2
Cc1cc2ccccc2n1CCNC(=O)c1ccc(Br)o1 | -12 | 1 | -5 | -5 | 90* | 0
COc1cccc(C(CC(=O)NCC2CCCO2)NS(=O)(=O)c2ccc(C)cc2)c1OC (stereo not given) | 5 | . | . | -4 | . | 1
C[C@@H]1CN([C@H](C)CO)C(=O)Cc2cc(NC(=O)C3CC3)ccc2O[C@H]1CN(C)Cc1ccc(Oc2ccccc2)cc1 | . | . | 32 | . | -1 | .
Nc1ncncc1-c1ccccc1Cl | 0 | 0 | -17 | -1 | -8 | 2
SMILES | dFosB act | CAL PDZ FP-1 | C2C12 statin | CAL PDZ FP-2 | S100A4 inh HTS | CDK5 p35 inh
CC(C)Cn1c(N)c(C(=O)COC(=O)c2ccc(O)cc2)c(=O)n(C)c1=O | -10 | 0 | . | -9 | -6 | -2
Cc1sc2nc(CC(=O)NN)[nH]c(=O)c2c1C | -7 | -2 | 11 | -3 | -4 | -1
Cc1ccc(OCC(=O)Nc2c(C)nn(-c3ccccc3)c2C)c(Br)c1 | -1 | -2 | 44 | -24 | 18 | -3
O=C(CSc1nccc(-c2cccs2)n1)Nc1cccc(Cl)c1Cl | -2 | 0 | 3 | 51* | -3 | 1
COc1ccc2oc(=O)cc(CN3CCN(Cc4ccc(OC)c(OC)c4OC)CC3)c2c1 | -5 | -1 | 123* | -3 | -1 | -1
C/C(=N\OC(=O)NC(C)C)c1sc(-c2ccc(Cl)cc2)nc1C | -28 | -1 | 71* | -2 | . | 0
Cc1cc(C)nc(NCC(O)CNc2ccccc2C)n1 (stereo not given) | 0 | -1 | . | 62* | . | 0
O=C1CCCCCC1C1(O)C(=O)Nc2ccc(Br)cc21 (stereo not given) | -7 | -2 | 4 | 57* | . | -1
CCCn1nnnc1SCC(=O)N1CCCC1 | -9 | -1 | . | 43* | . | .
O=C(Nc1ccc(-c2nc3ncccc3o2)cc1)c1ccc([N+](=O)[O-])o1 | -3 | -2 | 226* | 2 | 5 | 1
O=C(COc1ncnc2sccc12)Nc1ccc2c(c1)OCCO2 | -6 | -1 | . | 44* | . | .
O=C(c1ccccc1)N1C[C@H]2[C@@H](c3ccccc31)[C@H](CO)N2C(=O)c1ccccn1 | . | . | -10 | . | 8 | .
CC(C)c1ccc(C(=O)Nc2nnc(S(=O)(=O)N3CCOCC3)s2)cc1 | -4 | -2 | -6 | -3 | -1 | 1
O=C(NC1CCCC1)C(c1ccncc1)N(CC1CCCO1)C(=O)Cn1nnc(-c2cccs2)n1 (stereo not given) | -5 | 0 | . | 32* | . | 2
CC(C)(C)S(=O)(=O)c1cnc2c(-c3ccsc3)cnn2c1N | -6 | 0 | . | 48* | -4 | -1
CC(C)[C@H](NS(=O)(=O)c1ccccc1)C(=O)OCC(=O)NC1CCCCC1 | -10 | -5 | -4 | -2 | -3 | -4
COc1ccc(CCNC(=O)C(C)Sc2ccccc2)cc1OC (stereo not given) | 3 | 0 | . | -2 | . | 0
N#C[C@@H]1[C@@H](c2ccccc2C2=CCCCC2)[C@H](CO)N1S(=O)(=O)c1cccc(F)c1 | . | . | . | . | 3 | .
O=C(Nc1ccnn1C1CCN(CC2CC=CCC2)CC1)c1ccccc1Cl (stereo not given) | -5 | 1 | -5 | 51* | 8 | 0

Compound activity (PubChem)
